27 molecules from ChEMBL document CHEMBL3399971 can be followed below.

Data set [1] in a line: Cytotoxicity against mouse BV2 cells by CytoTox96 non-radioactive cytotoxicity assay. The class given is cell-based, BV-2. The following applies: for MNTC: BV2 cells, read-out: MNCC. In a few lines: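 BV2 murine microglia in DMEM with 10% FBS, 37°C, 5% CO2. Compounds in 0.02% DMSO (final) added 1 h before LPS (50 ng/ml), 24 h co-incubation. Viability by CytoTox96 non-radioactive kit. Value is the highest concentration without obvious cytotoxicity.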

For data set [2], the target named is Metabotropic glutamate receptor 5 (Mus musculus, UniProt Q3UVX5). The data set can be described thus: Positive allosteric modulator activity at mGluR5 in mouse BV2 cells assessed as inhibition of nitric oxide production pre-treated 1 hr before lipopolysaccharide stimulation and measured 24 hrs post lipopolysaccharide stimulation by Griess reagent assay. Format: cell-based, BV-2. In a few lines:
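BV2 microglia grown in DMEM plus 10% FBS at 37°C, 5% CO2. Pretreated 1 h with compound in 0.02% DMSO (final), then stimulated with LPS 50 ng/ml for 24 h. Read-out is supernatant nitrite by Griess reagent as a proxy for NO. IC50 is the mean of three independent experiments.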

Data set [3] can be described thus: Selectivity index, ratio of MNCC against mouse BV2 cells to IC50 for mGluR5 in mouse BV2 cells. Format: functional, BV-2.

Sequence of Metabotropic glutamate receptor 5 (Q3UVX5 whole entry): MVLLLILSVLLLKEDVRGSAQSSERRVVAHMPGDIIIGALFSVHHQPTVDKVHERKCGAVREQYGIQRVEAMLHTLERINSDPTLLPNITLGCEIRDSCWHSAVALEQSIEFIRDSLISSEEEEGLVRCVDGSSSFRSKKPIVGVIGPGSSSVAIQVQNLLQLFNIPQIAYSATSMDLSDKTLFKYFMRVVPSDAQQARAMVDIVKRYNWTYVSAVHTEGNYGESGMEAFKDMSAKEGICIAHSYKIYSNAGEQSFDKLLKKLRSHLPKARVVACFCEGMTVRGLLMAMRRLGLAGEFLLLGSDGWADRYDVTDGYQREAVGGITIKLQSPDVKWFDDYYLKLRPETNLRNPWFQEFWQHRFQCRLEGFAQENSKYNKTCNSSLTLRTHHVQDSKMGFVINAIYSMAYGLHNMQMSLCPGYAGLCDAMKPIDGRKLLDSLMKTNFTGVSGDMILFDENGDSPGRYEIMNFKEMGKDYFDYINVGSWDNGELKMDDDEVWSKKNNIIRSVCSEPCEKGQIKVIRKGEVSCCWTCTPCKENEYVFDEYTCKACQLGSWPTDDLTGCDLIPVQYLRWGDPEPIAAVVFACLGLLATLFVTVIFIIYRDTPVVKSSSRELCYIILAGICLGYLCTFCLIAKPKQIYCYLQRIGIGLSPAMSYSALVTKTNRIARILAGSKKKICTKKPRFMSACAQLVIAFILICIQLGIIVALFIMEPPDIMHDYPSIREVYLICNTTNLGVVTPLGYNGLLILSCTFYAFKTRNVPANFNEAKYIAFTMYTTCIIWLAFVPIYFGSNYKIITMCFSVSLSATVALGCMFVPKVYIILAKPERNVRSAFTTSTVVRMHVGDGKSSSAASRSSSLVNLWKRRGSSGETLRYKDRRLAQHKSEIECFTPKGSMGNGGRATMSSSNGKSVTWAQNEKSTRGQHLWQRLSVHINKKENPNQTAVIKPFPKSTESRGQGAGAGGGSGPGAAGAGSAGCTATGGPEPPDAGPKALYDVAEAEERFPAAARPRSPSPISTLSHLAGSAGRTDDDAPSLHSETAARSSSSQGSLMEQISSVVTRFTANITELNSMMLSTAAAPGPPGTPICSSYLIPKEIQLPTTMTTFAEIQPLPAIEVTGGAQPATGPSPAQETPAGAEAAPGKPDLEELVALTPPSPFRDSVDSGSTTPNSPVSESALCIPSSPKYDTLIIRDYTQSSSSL

Turning to `O=C(Nc1nc2ccccc2[nH]1)C1CCC1`, the MNTC in data set [1] is 0.06 mM. Also, the IC50 in data set [2] (read-out: IC50) is 15 µM. The “Selectivity Index” value in data set [3] is recorded as 3.97.
`O=C(Nc1nc2ccccc2[nH]1)c1ccccn1`: the MNCC result in data set [1] (bv-2) is listed as “ND(Insoluble)”. In data set [2] (bv-2), the 50% inhibitory concentration (IC50) result is recorded as “ND(Insoluble)”.
For `O=C(Nc1nc2ccccc2[nH]1)c1cc(Cl)ccc1Cl`, in data set [1], the MNTC came to 0.1 mM. Moreover, the 50% inhibitory concentration (IC50) in data set [2] (read-out: IC50) is 12 µM. Also, the “Selectivity Index” value in data set [3] is 8.33.
`O=C(Nc1nc2ccccc2[nH]1)c1ccc([N+](=O)[O-])cc1`: in data set [1], the MNTC is 0.3 mM. Further, the IC50 in data set [2] (read-out: IC50) is 33 µM. The “Selectivity Index” value in data set [3] worked out at 9.2.
For `O=C(Nc1nc2ccccc2[nH]1)c1ccc(F)cc1`, in that order: 1 mM, 15 µM and 67.1.
For `O=C(Nc1nc2ccccc2[nH]1)c1ccccc1Cl`, in that order: 0.3 mM, 110 µM and 2.67.
In the case of `CN(C(=O)c1cccc(Cl)c1)c1nc2ccccc2[nH]1`, in data set [1], the MNTC worked out at 1 mM. Also, the half-inhibitory concentration (IC50) in data set [2] (read-out: IC50) turned out to be 210 µM. Besides, the “Selectivity Index” value in data set [3] amounted to 4.85.
On the same counts, the results for `O=C(Nc1nc2ccccc2[nH]1)c1ccccc1C(F)(F)F` are 1 mM, 88 µM and 11.3.
On the same counts, the results for `O=C(Sc1nc2ccccc2[nH]1)c1cccc(Cl)c1` are 1 mM, 160 µM and 6.36.
`COc1ccc(C(=O)Nc2nc3ccccc3[nH]2)cc1`: the MNTC in data set [1] stood at 1 mM. Moreover, the IC50 in data set [2] (read-out: IC50) was determined as 100 µM. Further, the “Selectivity Index” value in data set [3] is listed as 10.1.
For the molecule `COc1cccc(C(=O)Nc2nc3ccccc3[nH]2)c1`, the MNTC in data set [1] came out at 1 mM. In addition, the IC50 in data set [2] (read-out: IC50) was determined as 120 µM. Also, the “Selectivity Index” value in data set [3] was found to be 8.06.
With `COc1cc(C(=O)Nc2nc3ccccc3[nH]2)ccc1S(N)(=O)=O`, in data set [1], the MNTC worked out at 1 mM. Also, the half-maximal inhibitory concentration (IC50) in data set [2] (read-out: IC50) was 150 µM. Moreover, in data set [3], the “Selectivity Index” value was 6.59.
For `O=C(Nc1nc2ccccc2[nH]1)c1cccc(C(F)(F)F)c1`, in that order: 0.2 mM, 12 µM and 17.2.
On to `O=C(Nc1nc2ccccc2[nH]1)c1cccc([N+](=O)[O-])c1`, for which the MNTC in data set [1] worked out at 1 mM. Further, the IC50 in data set [2] (read-out: IC50) was 29 µM.
On to `CN(C)c1cccc(C(=O)Nc2nc3ccccc3[nH]2)c1`, for which the MNTC in data set [1] came to 0.3 mM. For the same molecule, the half-inhibitory concentration (IC50) in data set [2] (read-out: IC50) was determined as 20 µM. The “Selectivity Index” value in data set [3] worked out at 14.7.
`O=C(Nc1nc2ccccc2[nH]1)c1ccc(Cl)cc1`: the MNTC in data set [1] was determined as 1 mM. The IC50 in data set [2] (read-out: IC50) came out at 25 µM. In addition, the “Selectivity Index” value in data set [3] turned out to be 40.4.
On the same counts, the results for `O=C(Nc1nc2ccccc2[nH]1)c1cccc(Cl)c1` are 1 mM, 29 µM and 34.6.
On the same counts, the results for `O=C(Nc1nc2ccccc2[nH]1)c1ccccc1F` are 1 mM, 36 µM and 28.
On the same counts, the results for `O=C(Nc1nc2ccccc2[nH]1)C1CCCCC1` are 1 mM, 42 µM and 24.1.
Regarding `O=C(Nc1nc2ccccc2[nH]1)c1cc(Cl)cc(Cl)c1`, the MNTC in data set [1] is 0.8 mM. Further, the IC50 in data set [2] (read-out: IC50) was 6.4 µM. In data set [3], the “Selectivity Index” value is 125.
Regarding `Fc1cccc(/C=N/N=C/c2cccc(F)c2)c1`, the MNTC in data set [1] came to 0.5 mM.
Regarding `O=C(Nc1nc2ccccc2[nH]1)c1ccccc1`, in data set [1], the MNTC is 1 mM. Further, in data set [2] (read-out: IC50), the IC50 was 160 µM. For the same molecule, the “Selectivity Index” value in data set [3] is given as 6.17.
For the molecule `O=C(Nc1nc2ccccc2[nH]1)c1ccncc1`, the MNTC in data set [1] came out at 1 mM.
Turning to `O=C(Nc1nc2ccccc2[nH]1)c1ccc(Cl)c(Cl)c1`, in data set [1], the MNTC is 0.1 mM. In addition, the IC50 in data set [2] (read-out: IC50) turned out to be 9.8 µM. The “Selectivity Index” value in data set [3] was determined as 10.2.
For `O=C(/C=C/c1ccncc1)Nc1nc2ccccc2[nH]1`, in that order: 1 mM, 22 µM and 44.8.
For `O=C(Nc1nc2ccccc2[nH]1)c1ccc(C(F)(F)F)cc1`, in that order: 1 mM, 59 µM and 16.9.
On the same counts, the results for `O=C(Nc1nc2ccccc2[nH]1)c1cc(C(F)(F)F)ccc1C(F)(F)F` are 0.06 mM, 34 µM and 1.74.
